Measured values published in ChEMBL document CHEMBL1125209, “Boc-CCK-4 derivatives containing side-chain ureas as potent and selective CCK-a receptor agonists” (J Med Chem, 1991).
*1 amine or outer side, *2 acyl side, *3 side chain or, on linkers, in order; H or OH if unused. Where a SMILES comes first, the peptide text is derived from it. Side-chain parts run from the residue outwards. The star is where a group is joined. 3Abz = Nc1cccc(C(=O)O)c1; X4 = CC(=O)c1cccc(N*)c1; Boc = CC(C)(C)OC(=O)*; X7 = Clc1cccc(N*)c1Cl; CO = O=C([*:1])[*:2]; NHPh = c1ccc(N*)cc1

Experiments:
[1] = biological target: T1, Cholecystokinin receptor type A (Cavia porcellus, UniProt Q63931); test: Binding affinity towards cholecystokinin type A receptor in guinea pig pancreas by using [125I]BH-CCK-8 as radioligand; assay type: tissue-based
T1 sequence (Q63931 whole entry): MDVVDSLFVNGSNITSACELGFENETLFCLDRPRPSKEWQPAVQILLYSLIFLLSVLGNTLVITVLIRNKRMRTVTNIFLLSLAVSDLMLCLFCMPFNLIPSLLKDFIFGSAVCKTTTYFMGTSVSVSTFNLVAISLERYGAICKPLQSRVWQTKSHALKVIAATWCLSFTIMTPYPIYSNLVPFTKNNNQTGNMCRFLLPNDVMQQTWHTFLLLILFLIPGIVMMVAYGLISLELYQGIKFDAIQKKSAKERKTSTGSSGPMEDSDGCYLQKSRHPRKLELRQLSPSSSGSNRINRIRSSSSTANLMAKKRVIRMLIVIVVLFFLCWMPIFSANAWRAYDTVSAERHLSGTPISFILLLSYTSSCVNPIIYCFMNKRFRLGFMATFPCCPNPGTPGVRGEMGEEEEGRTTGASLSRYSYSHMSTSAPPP
Summary of the method: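 Radioligand displacement of [125I]Bolton-Hunter CCK-8, guinea pig pancreas (CCK-A) or cortex (CCK-B) membranes. […] Each determination was run in duplicate with <5% sample variability. Means ±SE are given where there were three or more determinations.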

Cavia porcellus [2] = species on record: Cavia porcellus; test: Percentage response in phosphoinositide hydrolysis relative to maximal response elicited by CCK-8 in guinea pig pancreatic acini; assay type: functional
Summary of the method: (§1)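 Guinea pig pancreatic acini, phosphoinositide hydrolysis. […] Efficacy is expressed as % of the maximal response elicited by CCK-8. Each determination was run in duplicate with <5% sample variability. Means ±SE are given for three or more determinations.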

Cavia porcellus [3] = species on record: Cavia porcellus; test: The compound was tested for effective concentration for amylase release in guinea pig pancreatic Acini; assay type: functional
Summary of the method: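 Amylase release from guinea pig pancreatic acini. […] Each determination was run in duplicate with <5% sample variability. Means ±SE are given where there were three or more determinations.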

[4] = Selectivity ratio of IC50 measured in guinea pig cortex to that of IC50 for guinea pig pancreas; conditions: Cavia porcellus
Cavia porcellus [5] = species on record: Cavia porcellus; test: Effective concentration for hydrolysis of phosphoinositide in guinea pig pancreatic Acini; assay type: functional; summary of the method: as §1
[6] = biological target: Gastrin/cholecystokinin type B receptor (Cavia porcellus); test: Binding affinity towards cholecystokinin type B receptor in guinea pig cortex by using [125I]BH-CCK-8 as radioligand

| Structure (SMILES) | IC50 [1] [nM] | Max response (Cavia porcellus [2]) [%] | EC50 (Cavia porcellus [3]) [nM] | Selectivity [4] | EC50 (Cavia porcellus [5]) [nM] | IC50 [6] [nM] |
| --- | --- | --- | --- | --- | --- | --- |
| COC(=O)c1cccc(NC(=O)NCCCC[C@H](NC(=O)[C@H](Cc2c[nH]c3ccccc23)NC(=O)OC(C)(C)C)C(=O)N[C@@H](CC(=O)O)C(=O)N[C@@H](Cc2ccccc2)C(N)=O)c1 (Boc-WK([CO-3Abz-OMe])DF-NH2) | 26 | 88 | 2.7 | 54 | – | – |
| CC(C)(C)OC(=O)N[C@@H](Cc1c[nH]c2ccccc12)C(=O)N[C@@H](CCCCNC(=O)Nc1ccccc1)C(=O)N[C@@H](CC(=O)O)C(=O)N[C@@H](Cc1ccccc1)C(N)=O (Boc-WK([CO-NHPh])DF-NH2) | – | 96 | – | 42 | 53 | 1100 |
| CC(=O)c1cccc(NC(=O)NCCCC[C@H](NC(=O)[C@H](Cc2c[nH]c3ccccc23)NC(=O)OC(C)(C)C)C(=O)N[C@@H](CC(=O)O)C(=O)N[C@@H](Cc2ccccc2)C(N)=O)c1 (Boc-WK([CO-X4])DF-NH2) | 19 | 95 | 5.2 | – | – | – |
| CC(C)(C)OC(=O)N[C@@H](Cc1c[nH]c2ccccc12)C(=O)N[C@@H](CCCCNC(=O)Nc1cccc(Cl)c1Cl)C(=O)N[C@@H](CC(=O)O)C(=O)N[C@@H](Cc1ccccc1)C(N)=O (Boc-WK([CO-X7])DF-NH2) | 4.5 | – | – | 670 | – | – |
